{"source": "paper PMC6677593", "about": "(Molecular cancer therapeutics, 2019)", "key": {"[1]": {"molecular_target": "T1, glucocorticoid receptor (GR) (Homo sapiens, UniProt P04150)", "T1 sequence (P04150 1-777)": "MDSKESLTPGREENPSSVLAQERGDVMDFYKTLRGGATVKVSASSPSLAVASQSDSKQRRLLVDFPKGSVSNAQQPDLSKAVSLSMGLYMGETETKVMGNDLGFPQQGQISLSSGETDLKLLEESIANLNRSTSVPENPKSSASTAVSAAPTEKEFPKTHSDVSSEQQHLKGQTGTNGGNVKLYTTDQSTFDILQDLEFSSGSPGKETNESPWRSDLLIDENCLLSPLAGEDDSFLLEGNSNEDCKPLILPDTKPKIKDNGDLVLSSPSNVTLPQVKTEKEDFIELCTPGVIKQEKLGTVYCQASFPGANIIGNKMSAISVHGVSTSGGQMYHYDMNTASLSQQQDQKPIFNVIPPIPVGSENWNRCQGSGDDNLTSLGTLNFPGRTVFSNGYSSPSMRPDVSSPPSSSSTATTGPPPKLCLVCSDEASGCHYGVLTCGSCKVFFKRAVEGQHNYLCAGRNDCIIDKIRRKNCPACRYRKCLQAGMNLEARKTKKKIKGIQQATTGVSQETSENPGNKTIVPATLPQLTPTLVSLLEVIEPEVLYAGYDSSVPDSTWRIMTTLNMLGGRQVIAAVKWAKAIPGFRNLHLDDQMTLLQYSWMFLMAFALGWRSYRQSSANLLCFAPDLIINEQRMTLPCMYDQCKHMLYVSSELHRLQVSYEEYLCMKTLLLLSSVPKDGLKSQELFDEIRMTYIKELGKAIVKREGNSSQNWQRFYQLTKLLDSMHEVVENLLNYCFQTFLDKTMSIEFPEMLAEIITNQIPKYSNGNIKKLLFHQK", "experiment": "GR antagonism assay", "assay_type": "biochemical", "details": "read-out: antagonism to GR"}, "[2]": {"tested_on": "BT-549 cells", "experiment": "MTT cell viability assay on BT-549 cells", "assay_type": "cell-based, Human", "details": "BT-549 model cells (Fig. 1B)"}, "[3]": {"molecular_target": "T2, GR (Homo sapiens, UniProt P04150)", "T2 sequence (P04150 1-777)": "T1 sequence (P04150 1-777)", "experiment": "In vitro steroid receptor binding assays", "details": "receptor binding studies (Fig. 1C)"}, "[4]": {"molecular_target": "Recombinant human LIF (Homo sapiens, UniProt P15018)", "sequence (P15018 23-202)": "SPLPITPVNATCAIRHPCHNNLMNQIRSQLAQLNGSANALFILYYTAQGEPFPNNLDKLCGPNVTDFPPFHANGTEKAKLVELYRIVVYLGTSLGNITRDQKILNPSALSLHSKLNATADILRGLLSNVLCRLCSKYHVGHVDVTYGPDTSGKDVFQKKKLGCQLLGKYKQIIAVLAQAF", "experiment": "Surface plasmon resonance", "assay_type": "binding", "details": "SPR"}, "[5]": {"tested_on": "TNBC cells (BT-549, SUM-159, MDA-MB-231, HCC1937, MDA-MB-468, HCC1806)", "experiment": "MTT cell viability assay in TNBC cells", "assay_type": "cell-based, Human", "details": "read-out: IC50, cell viability of TNBC cells, 5 days"}, "[6]": {"tested_on": "MDA-MB-231 and SUM-159 cells", "experiment": "Clonogenic survival assay", "assay_type": "cell-based, Human", "details": "EC359 20 nM"}, "[7]": {"tested_on": "MDA-MB-231 and BT-549 cells", "experiment": "Matrigel invasion chamber assay", "assay_type": "cell-based, Human", "details": "EC359 25 nM, 22 h"}, "[8]": {"tested_on": "MDA-MB-231 and BT-549 cells", "experiment": "Annexin V/PI staining", "assay_type": "cell-based, Human"}, "[9]": {"tested_on": "STAT3-Luc reporter in BT-549 and MDA-MB-231 cells", "experiment": "STAT3-luc reporter gene assay", "assay_type": "cell-based, Human", "details": "BT-549, EC359 50 nM pretreatment 1 h", "in_short": "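MDA-MB-231 and BT-549 lines stably transduced with a STAT3-firefly luciferase reporter lentivirus were serum-starved for 24 h and pretreated with test compound (50 nM) for 1 h. They were then stimulated with LIF, CTF1, OSM or CNTF at indicated concentrations for 24 h. Lysates in passive lysis buffer were read by dual-luciferase luminescence; n=3.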"}, "[10]": {"tested_on": "LIFR downstream signaling in MDA-MB-231 and BT-549 cells", "experiment": "Western blotting of LIFR downstream signaling", "assay_type": "cell-based, Human", "in_short": "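After 24 h serum starvation and 1 h pretreatment with test compound (100 nM), cells were stimulated for 10 min with LIF (MDA-MB-231, BT-549), or with OSM or CNTF at 10 ng (BT-549). For downstream kinases, cells were treated with 100 nM. Lysates were made in RIPA with protease/phosphatase inhibitors and blotted with ECL detection. p-STAT3 bands were quantified, normalized to total STAT3 and expressed as fold over control.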"}, "[11]": {"tested_on": "ALDH+ (CSCs) and ALDH− (non CSCs) cells", "experiment": "Cell Titer-Glo viability of CSCs and non CSCs", "assay_type": "cell-based, Human", "details": "3 days"}, "[12]": {"tested_on": "CSCs from MDA-MB-231 and BT-549 cells", "experiment": "Extreme limiting dilution assay", "assay_type": "cell-based, Human", "details": "10 days", "in_short": "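ALDH+ CSCs were sorted by ALDEFLUOR flow cytometry and grown in supplemented MammoCult. They were seeded at 100, 50, 20, 10, 5 and 1 cells/well on ultra-low attachment plates with vehicle or test compound. After 10 days, wells with spheres were scored at each density, and stem cell frequency was estimated by ELDA analysis.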"}, "[13]": {"tested_on": "MDA-MB-231 xenograft tumors", "experiment": "MDA-MB-231 xenograft study", "assay_type": "in vivo, athymic nude mice", "details": "5 mg/kg/day s.c. 3 days/week"}, "[14]": {"tested_on": "TNBC PDX tumors", "experiment": "TNBC patient derived xenograft", "assay_type": "in vivo, SCID mice", "details": "10 mg/kg/day s.c. 3 days/week"}, "[15]": {"details": "rats"}, "[16]": {"molecular_target": "CYP 2D6 (Homo sapiens, UniProt P10635)", "sequence (P10635 whole entry)": "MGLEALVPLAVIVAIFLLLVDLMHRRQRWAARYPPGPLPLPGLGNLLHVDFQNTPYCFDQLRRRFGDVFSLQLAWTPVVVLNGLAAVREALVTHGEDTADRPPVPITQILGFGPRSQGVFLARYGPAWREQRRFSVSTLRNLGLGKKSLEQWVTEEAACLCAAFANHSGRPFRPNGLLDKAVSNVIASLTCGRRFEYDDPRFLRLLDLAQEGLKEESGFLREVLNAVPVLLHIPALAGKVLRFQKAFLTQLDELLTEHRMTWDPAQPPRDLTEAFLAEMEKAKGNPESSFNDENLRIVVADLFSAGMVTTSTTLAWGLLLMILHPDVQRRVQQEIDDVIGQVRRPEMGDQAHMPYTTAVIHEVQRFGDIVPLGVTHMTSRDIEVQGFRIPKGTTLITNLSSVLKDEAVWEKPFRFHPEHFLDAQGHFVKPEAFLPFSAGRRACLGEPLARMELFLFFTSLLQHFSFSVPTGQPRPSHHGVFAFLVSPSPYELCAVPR"}, "[17]": {"details": "human"}, "[18]": {"details": "human", "remark": "listed apart in the source"}, "[19]": {"details": "human", "remark": "listed apart in the source"}, "[20]": {"tested_on": "MDA-MB-231 and BT-549 cells", "details": "72 h"}, "[21]": {"details": "intraperitoneal and oral dosing"}, "[22]": {"tested_on": "salmonella typhimurium strains TA98, TA100, TA1535, TA1537 and E.coli combo", "experiment": "Ames test", "details": "with and without metabolic activation, OECD guideline no.471"}}, "note": "Like-named read-outs stand apart in the source and are kept apart here.", "data": [{"smiles": "C#CC(F)(F)[C@]1(O)CC[C@H]2[C@@H]3CCC4=CC(=O)CCC4=C3[C@@H](c3ccc(C4CC4)cc3)C[C@@]21C", "note": "[EC330]", "values": [{"measurement": "IC50", "setting": "[1]", "result": 79.8, "unit": "nM"}]}, {"smiles": "C#CC(F)(F)[C@]1(O)CC[C@H]2[C@@H]3CCC4=CC(=O)CCC4=C3[C@@H](c3ccc(-c4c(C)cc(C)cc4C)cc3)C[C@@]21C", "note": "[EC359]", "values": [{"measurement": "inhibitory activity in cell viability assay", "setting": "[2]", "result": "significant inhibitory activity on par with EC330"}, {"measurement": "affinity to GR", "setting": "[3]", "result": "lack of affinity"}, {"measurement": "binding to LIF", "setting": "[4]", "result": "binding to LIFR, but not LIF"}, {"measurement": "IC50", "setting": "[5]", "result": "10 to 50", "unit": "nM"}, {"measurement": "colony formation ability", "setting": "[6]", "result": "significantly reduced"}, {"measurement": "invasion potential", "setting": "[7]", "result": "significantly reduced"}, {"measurement": "Annexin V positive cells", "setting": "[8]", "result": "significantly increased"}, {"measurement": "LIF stimulated STAT3 reporter activity", "setting": "[9]", "result": "inhibited"}, {"measurement": "OSM, CNTF and CTF1 mediated STAT3 activity", "setting": "[9]", "result": "blocked"}, {"measurement": "STAT3 activation by OSM and CNTF (phosphorylation)", "setting": "[10]; BT-549, EC359 100 nM 1 h, then OSM or CNTF 10 ng, 10 min", "result": "reduced"}, {"measurement": "LIF activation of STAT3 (phosphorylation)", "setting": "[10]; EC359 100 nM 1 h, then LIF 10 min, BT-549 and MDA-MB-231", "result": "substantially reduced"}, {"measurement": "viability of ALDH+ and ALDH− cells", "setting": "[11]", "result": "similarly inhibited"}, {"measurement": "self renewal of CSCs", "setting": "[12]", "result": "significantly reduced"}, {"measurement": "body weights of mice", "setting": "[13]", "result": "remained unchanged"}, {"measurement": "proliferating cells (Ki-67 positive cells) in tumors", "setting": "[13]", "result": "fewer proliferating cells"}, {"measurement": "tumor progression (tumor volume)", "setting": "[13]", "result": "significantly reduced"}, {"measurement": "activation of STAT3 target genes in tumors", "setting": "[13]; RT-qPCR", "result": "significant decrease"}, {"measurement": "body weight", "setting": "[14]", "result": "did not affected"}, {"measurement": "proliferating cells (Ki-67) in PDX tumors", "setting": "[14]", "result": "fewer proliferating cells"}, {"measurement": "tumor progression (tumor volume)", "setting": "[14]", "result": "significantly reduced"}, {"measurement": "AUC0-inf", "setting": "[15]; IV 5 mg/kg", "result": 15573.91, "unit": "ng·h/mL"}, {"measurement": "AUC0-last", "setting": "[15]; IV 5 mg/kg", "result": 15544.36, "unit": "ng·h/mL"}, {"measurement": "T½", "setting": "[15]; IV 5 mg/kg", "result": 3.86, "unit": "h"}, {"measurement": "mean C0", "setting": "[15]; IV 5 mg/kg", "result": 74669.11, "unit": "ng/mL"}, {"measurement": "AUC0-inf", "setting": "[15]; oral 10 mg/kg", "result": 3876.82, "unit": "ng·h/mL"}, {"measurement": "AUC0-last", "setting": "[15]; oral 10 mg/kg", "result": 3792.26, "unit": "ng·h/mL"}, {"measurement": "Tmax", "setting": "[15]; oral 10 mg/kg", "result": 2.67, "unit": "h"}, {"measurement": "mean Cmax", "setting": "[15]; oral 10 mg/kg", "result": 919.50, "unit": "ng/mL"}, {"measurement": "CYP 2D6 inhibition", "setting": "[16]", "result": "inhibits 2D6"}, {"measurement": "Metabolic stability", "setting": "[17]", "result": "moderate"}, {"measurement": "plasma stability", "setting": "[18]", "result": "moderate"}, {"measurement": "plasma protein binding", "setting": "[19]", "result": "high"}, {"measurement": "caspase 3/7 activity", "setting": "[20]", "result": "significantly increased"}, {"measurement": "bioavailability (PK)", "setting": "[21]", "result": "Good bioavailability"}, {"measurement": "mutagenicity (Ames test)", "setting": "[22]", "result": "non-mutagenic"}]}]}
